Laboratory results from article PMC11605132 (eClinicalMedicine, 2024).
“Also recorded” adds a separate entry of the source. Read-outs that look alike come from different tables or passages of the source.

Key:
patients with AIS [1] = assay: Intracerebral hemorrhage on CT and MRI, AMFIS trial; assay type: in vivo, human; conditions: Day 1 to Day 90
Summary of the method: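 Patients (20–90 years, new DWI lesion, treated within 24 h of onset) were randomized 2:1 to adrenomedullin or a D-mannitol placebo under double-blind conditions. Non-contrast CT was performed at 24 h and on Day 7, and MRI on Day 90.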

patients with AIS [2] = assay: NIHSS score, primary efficacy endpoint, AMFIS trial; assay type: in vivo, human
Summary of the method: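 Trained stroke neurologists scored NIHSS at baseline, 8, 24 and 72 h after infusion start, and on Day 7, keeping the same examiner per patient where possible. Least square means with 95% CI came from generalized estimating equations. Fixed effects were treatment, time point and treatment×time, with baseline NIHSS as covariate. The same model compared the pulsed and continuous-pulsed groups.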

healthy volunteers = conditions: cited from earlier work
patients with AIS [3] = assay: All adverse events, AMFIS phase II trial; assay type: in vivo, human
Summary of the method: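 Double-blind, 2:1 stratified block randomization by age (<75, 75–90 years) against a placebo vial of 50 mg D-mannitol. Patients were aged 20–90 with new DWI lesions and treated within 24 h of onset. AEs were monitored from infusion start to 3 days after the intervention ended, with close blood-pressure watch. Severity was graded on five levels (mild to death), and an independent committee judged causality.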

[4] = assay type: in vivo; conditions: human, plasma, 9 ng/kg/min, mean ± SD
[5] = patients receiving adrenomedullin, n=40

With `CC[C@H](C)[C@H](NC(=O)[C@H](CCC(N)=O)NC(=O)[C@H](Cc1c[nH]cn1)NC(=O)[C@H](C)NC(=O)[C@H](CC(C)C)NC(=O)[C@H](CCCCN)NC(=O)[C@H](CCC(N)=O)NC(=O)[C@@H](NC(=O)[C@@H](NC(=O)[C@@H]1CSSC[C@H](NC(=O)CNC(=O)[C@H](Cc2ccccc2)NC(=O)[C@H](CO)NC(=O)[C@H](CCCNC(=N)N)NC(=O)[C@H](CC(C)C)NC(=O)CNC(=O)[C@H](CCC(N)=O)NC(=O)[C@H](Cc2ccccc2)NC(=O)[C@H](CC(N)=O)NC(=O)[C@H](CC(N)=O)NC(=O)[C@H](CCSC)NC(=O)[C@H](CO)NC(=O)[C@H](CCC(N)=O)NC(=O)[C@H](CCCNC(=N)N)NC(=O)[C@@H](N)Cc2ccc(O)cc2)C(=O)N[C@@H](CCCNC(=N)N)C(=O)N[C@@H](Cc2ccccc2)C(=O)NCC(=O)N[C@@H]([C@@H](C)O)C(=O)N1)[C@@H](C)O)C(C)C)C(=O)N[C@@H](Cc1ccc(O)cc1)C(=O)N[C@@H](CCC(N)=O)C(=O)N[C@@H](Cc1ccccc1)C(=O)N[C@H](C(=O)N[C@@H](CC(=O)O)C(=O)N[C@@H](CCCCN)C(=O)N[C@@H](CC(=O)O)C(=O)N[C@@H](CCCCN)C(=O)N[C@@H](CC(=O)O)C(=O)N[C@@H](CC(N)=O)C(=O)N[C@H](C(=O)N[C@@H](C)C(=O)N1CCC[C@H]1C(=O)N[C@@H](CCCNC(=N)N)C(=O)N[C@@H](CO)C(=O)N[C@@H](CCCCN)C(=O)N[C@H](C(=O)N[C@@H](CO)C(=O)N1CCC[C@H]1C(=O)N[C@@H](CCC(N)=O)C(=O)NCC(=O)N[C@@H](Cc1ccc(O)cc1)C(N)=O)[C@@H](C)CC)C(C)C)[C@@H](C)O` [adrenomedullin] the “intracerebral hemorrhage on CT and MRI” value (patients with AIS [1]) was “no intracerebral hemorrhage was observed”, the “Intergroup difference in NIHSS changes, LSM (95% CI)” value (patients with AIS [2]; 7-day, AM minus placebo, GEE model) was 0.32 (−0.91–1.56) and the “NIHSS changes from pre-treatment, LSM (SE; 95% CI in text)” value (“NIHSS changes … (SE; 95% CI in text)” below) (patients with AIS [2]; 7-day, AM n=40, GEE model) was −0.76. The “Intergroup difference in NIHSS changes, LSM (95% CI)” value (patients with AIS [2]; 7-day, C/P-AM minus P-AM, GEE) was 0.67 (−0.64–1.98), the “NIHSS changes … (SE; 95% CI in text)” value (patients with AIS [2]; 7-day, C/P-AM, GEE, dose-finding analysis) was −0.42 and the “NIHSS changes … (SE; 95% CI in text)” value (patients with AIS [2]; 7-day, P-AM, GEE, dose-finding analysis) was −1.08. For the same compound, the “Intergroup difference in NIHSS changes, LSM (95% CI)” value (patients with AIS [2]; 8-h, AM minus placebo, GEE model) was 0.25 (−0.24–0.74), the “Intergroup difference in NIHSS changes, LSM (95% CI)” value (patients with AIS [2]; 8-h, C/P-AM minus P-AM, GEE) was 0.52 (−0.12–1.16) and the “Intergroup difference in NIHSS changes, LSM (95% CI)” value (patients with AIS [2]; 24-h, AM minus placebo, GEE model) was 0.15 (−0.46–0.75). The “Intergroup difference in NIHSS changes, LSM (95% CI)” value (patients with AIS [2]; 24-h, C/P-AM minus P-AM, GEE) was 0.62 (−0.29–1.53), the “Intergroup difference in NIHSS changes, LSM (95% CI)” value (patients with AIS [2]; 72-h, AM minus placebo, GEE model) was 0.35 (−0.93–1.63) and the “Intergroup difference in NIHSS changes, LSM (95% CI)” value (patients with AIS [2]; 72-h, C/P-AM minus P-AM, GEE) was 0.32 (−1.09–1.72). For the same compound, the “mean change in the NIHSS score from pre-treatment to Day 7” value (“mean change in the NIHSS score” below) (patients with AIS [2]; C/P-AM) was −0.45, the “median change in the NIHSS score from pre-treatment to Day 7” value (from here on “median change in the NIHSS score”) (patients with AIS [2]; C/P-AM) was −0.5 and the “mean change in the NIHSS score” value (patients with AIS [2]; P-AM) was −1.05. The “median change in the NIHSS score” value (patients with AIS [2]; P-AM) was −1, the “efficacy on NIHSS scores” value (patients with AIS [2]; in vivo) was “not demonstrated” and the “mean change in the NIHSS score” value (patients with AIS [2]; [5]) was −0.75. For the same compound, the “median change in the NIHSS score” value (patients with AIS [2]; [5]) was −1.00, the half-life (healthy volunteers) was less than 1 h and the “blood levels of adrenomedullin” value (healthy volunteers; dose of 9 ng/kg/min) was 0.01 to 0.02 ng/mL. For the same compound, the severe adverse events (healthy volunteers; healthy volunteers) was “no severe adverse events”, the “patients with AEs, n (%, 95% CI)” value (patients with AIS [3]; C/P-AM) was 14 and the “patients with AEs, n (%, 95% CI)” value (patients with AIS [3]; P-AM) was 11. The “cases of drop in blood pressure” value (patients with AIS [3]; adrenomedullin group, n=40) was 10.0%, the “cases of low blood pressure” value (patients with AIS [3]; adrenomedullin group, n=40) was 2.5% and the “life-threatening AEs or death” value (patients with AIS [3]; first-half and second-half cohorts) was “No life-threatening AEs or death were reported”. The Laboratory tests (patients with AIS [3]; in vivo) was “no clinically significant changes”, the tolerability (patients with AIS [3]; non-severe, non-embolic AIS) was “well tolerated” and the “SAEs related to the intervention” value (patients with AIS [3]; [5]) was “Neither intervention-related serious adverse events nor severe adverse events were observed; also recorded: no “SAEs related to the intervention” were reported; also recorded: No SAEs were observed”. For the same compound, the “Severe AEs (grade 3)” value (patients with AIS [3]; [5]) was “observed only in the placebo group”, the Cmax ([4]; C/P-AM) was 0.061 ng/mL and the Cmax ([4]; P-AM) was 0.0442 ng/mL.
